Results from ChEMBL document CHEMBL1153585, “Evaluation of in vivo wound-healing potential of 2-[4-(2,4-dimethoxy-benzoyl)-phenoxy]-1-[4-(3-piperidin-4-yl-propyl)-piperidin-1-yl]-ethanone derivatives” (2009).
The source made the active and inactive calls. The calls are words filed in the database; no cut-off is given here.

Experiments:
Rattus norvegicus [1] = experiment: Wound healing activity in po dosed Swiss albino rat dead space wound model assessed as wet weight of granulation tissue per 100 gm after 24 hrs; type: functional
Method in brief: (§1)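 Oral dosing by feeding tube of a 4 mg/mL suspension in 1% (w/v) Tween-80, prepared fresh. Ten groups of four animals: untreated control, a 0.2% (w/w) nitrofurazone ointment reference, and eight test groups. Granulation tissue was weighed wet and dry, and its breaking strength was measured. Values are mean ± SE of 4 animals, analysed by one-way ANOVA with Tukey's test against control.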

Rattus norvegicus [2] = experiment: Wound healing activity in po dosed Swiss albino rat dead space wound model assessed as dry weight of granulation tissue per 100 gm after 24 hrs; type: functional; method in brief: as §1
Rattus norvegicus [3] = experiment: Wound healing activity in po dosed Swiss albino rat dead space wound model assessed as skin breaking strength after 10 days; type: functional; method in brief: as §1
Rattus norvegicus [4] = experiment: Wound healing activity in po dosed Swiss albino rat incision wound model assessed as skin breaking strength after 10 days; type: functional
Rattus norvegicus [5] = experiment: Wound healing activity in po dosed Swiss albino rat dead space wound model assessed as granuloma epithelialization and collagenation; type: functional, organism-based
Rattus norvegicus [6] = experiment: Wound healing activity in po dosed Swiss albino rat incision wound model assessed as increase in dry weight of granulation tissue after 24 hrs; type: functional, organism-based
Rattus norvegicus [7] = experiment: Wound healing activity in po dosed Swiss albino rat incision wound model assessed as increase in wet weight of granulation tissue after 24 hrs; type: functional, organism-based

| Compound | Activity (Rattus norvegicus [1]) | Activity (Rattus norvegicus [2]) | Activity (Rattus norvegicus [3]) | Activity (Rattus norvegicus [4]) | Activity (Rattus norvegicus [5]) | Activity (Rattus norvegicus [6]) | Activity (Rattus norvegicus [7]) |
| --- | --- | --- | --- | --- | --- | --- | --- |
| COc1ccc(C(=O)c2ccc(OCC(=O)N3CCC(CCCC4CCN(C(=O)Nc5ccc(F)cc5)CC4)CC3)cc2)c(OC)c1 | 91.31 mg | 17.8 mg | 451.6 g | 552.06 g | – | – | – |
| NC(=O)N/N=C/c1ccc([N+](=O)[O-])o1 [NITROFURAZONE] | – | – | – | 875 g | – | – | – |
| COc1ccc(NC(=O)N2CCC(CCCC3CCN(C(=O)COc4ccc(C(=O)c5ccc(OC)cc5OC)cc4)CC3)CC2)cc1 | 112.48 mg | 21.59 mg | 414.19 g | 503.89 g | – | – | – |
| COc1ccc(C(=O)c2ccc(OCC(=O)N3CCC(CCCC4CCN(C(=S)Nc5ccc(Cl)cc5Cl)CC4)CC3)cc2)c(OC)c1 | 88.02 mg | 21.02 mg | 619.15 g | 612.5 g | – | – | – |
| COc1ccc(NC(=S)N2CCC(CCCC3CCN(C(=O)COc4ccc(C(=O)c5ccc(OC)cc5OC)cc4)CC3)CC2)cc1 | 80.54 mg | 12.36 mg | 355.42 g | 675 g | – | – | – |
| COc1ccc(C(=O)c2ccc(OCC(=O)N3CCC(CCCC4CCN(C(=O)Nc5ccc(Cl)cc5Cl)CC4)CC3)cc2)c(OC)c1 | 79 mg | 17.81 mg | 361.6 g | 445.12 g | – | – | – |
| COc1ccc(C(=O)c2ccc(OCC(=O)N3CCC(CCCC4CCN(C(=O)Nc5ccccc5Cl)CC4)CC3)cc2)c(OC)c1 | 104.85 mg | 21.01 mg | 541.82 g | 605.49 g | Active | – | – |
| COc1ccc(C(=O)c2ccc(OCC(=O)N3CCC(CCCC4CCN(C(=S)Nc5ccc(F)cc5)CC4)CC3)cc2)c(OC)c1 | 122.94 mg | 26.27 mg | 645.69 g | 760.88 g | Active | Active | Active |
| COc1ccc(C(=O)c2ccc(OCC(=O)N3CCC(CCCC4CCN(C(=S)Nc5ccccc5Cl)CC4)CC3)cc2)c(OC)c1 | 134.79 mg | 26.04 mg | 623.25 g | 748.38 g | Active | Active | Active |
